Experimental data of several laboratories.
Each line is one published result; the experiments were not run side by side.
Target: Dual specificity protein kinase CLK1 (CLK1, Homo sapiens, UniProt P49759)
Technique: competition with immobilised ligand

With `O=C(NCCCN1CCOCC1)c1ccc(Nc2nccc(-c3cc4ccccc4s3)n2)cc1` the remaining binding was 12% (binding; 1 µM).
`O=S(=O)(NC1CCC(c2cc(F)ccc2F)(S(=O)(=O)c2ccc(Cl)cc2)CC1)C(F)(F)F` (centres unmarked) gave a remaining binding of 78% (cell-free assay; 1 µM).
For `CNC(=O)c1ccccc1Nc1cc(Nc2ccc(N3CCOCC3)cc2OC)ncc1C(F)(F)F`, the remaining binding was < 10% (binding; 1 µM).
`CCN1CCN(Cc2ccc(C(=O)Nc3ccc(C)c(Oc4ccc5c(c4)CC(=O)N5)c3)cc2C(F)(F)F)CC1` has a remaining binding of 100% (binding; 1 µM).
With `O=C(NCC1CCOCC1)c1n[nH]cc1NC(=O)c1c(F)cccc1F` the remaining binding was 30% (binding; 1 µM).
`Nc1ncc2c(n1)-c1c([nH]c3ccc(C#CC4CC4)cc13)CCCC2` has a remaining binding of 100% (binding; 1 µM).
`COc1cnc(Nc2cccc(S(N)(=O)=O)c2)nc1N1CCN(c2ccccc2)C(=O)C1` gave a remaining binding of 100% (binding; 1 µM).
The remaining binding of `COc1cc(-c2cn(C3CCc4c(F)cccc4N(CC(F)(F)F)C3=O)nn2)ccc1-n1cnc(C)c1` (centres unmarked) is reported as 77% (cell-free assay; 1 µM).
For `COc1ncc2cc3ccccc3nc2c1C#N`, the remaining binding was 98% (cell-free assay; 5 µM).
For `O=C(c1ccc(Nc2ncc(Cl)c(-c3ccc(Cl)s3)n2)cc1)N1CCC(N2CCCC2)CC1`, the remaining binding was 3.9% (binding; 1 µM).
`C[C@H](c1ccnc(Nc2nc3ccc(-c4cc(N(C)C)ncn4)cc3[nH]2)c1)N1CCN(C(=O)CC(F)(F)F)CC1` gave a remaining binding of 90% (cell-free assay; 0.1 µM).
With `COc1cnc(Nc2cccc(S(N)(=O)=O)c2)nc1N1CCN(c2ccccc2)CC1` the remaining binding was 96% (binding; 1 µM).
With `O=C(c1ccc(Nc2ncc(Cl)c(-c3cc4ccccc4s3)n2)cc1)N1CCC(N2CCCC2)CC1` the remaining binding was 3% (binding; 1 µM).
`CN([C@@H]1CCc2c(CC(=O)O)c3cc(S(C)(=O)=O)ccc3n2C1)S(=O)(=O)c1ccc(F)cc1` has a remaining binding of 100% (cell-free assay; 1 µM).
